Calls of active or inactive are those of the source. The rule behind the calls is not given here.
Columns and labels:
MDA-MB-231 = test: Antiproliferative activity against triple negative human MDA-MB-231 cells assessed as reduction in cell viability after 72 hrs by MTT assay; type: functional, cell-based; settings: MDA-MB-231, 72 h
In short: (§1)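 Cells seeded, grown 24 h in full medium, then serum-starved 24 h before compound exposure. Six concentrations (0.1, 1, 10, 20, 40, 100 µM) tested in triplicate; MTT absorbance read at 570 nm; results as % of basal, IC50 calculated. Means ± standard deviations. MCF-7 in DMEM-F12 with 5% NCS, MDA-MB-231 with 5% FBS, MCF-10A with 5% horse serum plus hEGF, insulin, hydrocortisone, cholera enterotoxin; 37 °C, 5% CO2.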

MCF7 = test: Antiproliferative activity against ER-alpha positive human MCF7 cells assessed as reduction in cell viability after 72 hrs by MTT assay; type: functional, cell-based; settings: MCF7, 72 h; in short: as §1
MCF-10A = test: Cytotoxicity against human MCF10A cells assessed as reduction in cell viability after 72 hrs by MTT assay; type: cell-based; in short: as §1
Tubulin (Bos taurus) [1] = target: T1, Tubulin (Bos taurus) (UniProt Q6B856+Q862L2+Q862F3); test: Inhibition of bovine tubulin at 10 uM assessed as tubulin heterodimers assembly to form microtubule by measuring OD at 350nm in presence of GTP measured every 30 secs for 90 mins by turbidimetric assay; type: protein assay
In short: (§2)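 Kit-based assay: 60 µM tubulin in 1x PB-GTP with compound at 10 µM final (DMSO vehicle control), 37 °C, 10 s shaking before each reading. Turbidity read at 350 nm every 30 s for 90 min. Paclitaxel and Vinblastine at 10 µM final as stabilizing and destabilizing references.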

[2] = target: DNA topoisomerase 2-alpha (Homo sapiens) (UniProt P11388); test: Inhibition of human topoisomerase 2 mediated decatenation at 50 uM using kinetoplast DNA as susbtrate after 1 hr by ethidium bromide staining based agarose gel electrophoresis
DNA topoisomerase 2-alpha (Homo sapiens), sequence (P11388 whole entry): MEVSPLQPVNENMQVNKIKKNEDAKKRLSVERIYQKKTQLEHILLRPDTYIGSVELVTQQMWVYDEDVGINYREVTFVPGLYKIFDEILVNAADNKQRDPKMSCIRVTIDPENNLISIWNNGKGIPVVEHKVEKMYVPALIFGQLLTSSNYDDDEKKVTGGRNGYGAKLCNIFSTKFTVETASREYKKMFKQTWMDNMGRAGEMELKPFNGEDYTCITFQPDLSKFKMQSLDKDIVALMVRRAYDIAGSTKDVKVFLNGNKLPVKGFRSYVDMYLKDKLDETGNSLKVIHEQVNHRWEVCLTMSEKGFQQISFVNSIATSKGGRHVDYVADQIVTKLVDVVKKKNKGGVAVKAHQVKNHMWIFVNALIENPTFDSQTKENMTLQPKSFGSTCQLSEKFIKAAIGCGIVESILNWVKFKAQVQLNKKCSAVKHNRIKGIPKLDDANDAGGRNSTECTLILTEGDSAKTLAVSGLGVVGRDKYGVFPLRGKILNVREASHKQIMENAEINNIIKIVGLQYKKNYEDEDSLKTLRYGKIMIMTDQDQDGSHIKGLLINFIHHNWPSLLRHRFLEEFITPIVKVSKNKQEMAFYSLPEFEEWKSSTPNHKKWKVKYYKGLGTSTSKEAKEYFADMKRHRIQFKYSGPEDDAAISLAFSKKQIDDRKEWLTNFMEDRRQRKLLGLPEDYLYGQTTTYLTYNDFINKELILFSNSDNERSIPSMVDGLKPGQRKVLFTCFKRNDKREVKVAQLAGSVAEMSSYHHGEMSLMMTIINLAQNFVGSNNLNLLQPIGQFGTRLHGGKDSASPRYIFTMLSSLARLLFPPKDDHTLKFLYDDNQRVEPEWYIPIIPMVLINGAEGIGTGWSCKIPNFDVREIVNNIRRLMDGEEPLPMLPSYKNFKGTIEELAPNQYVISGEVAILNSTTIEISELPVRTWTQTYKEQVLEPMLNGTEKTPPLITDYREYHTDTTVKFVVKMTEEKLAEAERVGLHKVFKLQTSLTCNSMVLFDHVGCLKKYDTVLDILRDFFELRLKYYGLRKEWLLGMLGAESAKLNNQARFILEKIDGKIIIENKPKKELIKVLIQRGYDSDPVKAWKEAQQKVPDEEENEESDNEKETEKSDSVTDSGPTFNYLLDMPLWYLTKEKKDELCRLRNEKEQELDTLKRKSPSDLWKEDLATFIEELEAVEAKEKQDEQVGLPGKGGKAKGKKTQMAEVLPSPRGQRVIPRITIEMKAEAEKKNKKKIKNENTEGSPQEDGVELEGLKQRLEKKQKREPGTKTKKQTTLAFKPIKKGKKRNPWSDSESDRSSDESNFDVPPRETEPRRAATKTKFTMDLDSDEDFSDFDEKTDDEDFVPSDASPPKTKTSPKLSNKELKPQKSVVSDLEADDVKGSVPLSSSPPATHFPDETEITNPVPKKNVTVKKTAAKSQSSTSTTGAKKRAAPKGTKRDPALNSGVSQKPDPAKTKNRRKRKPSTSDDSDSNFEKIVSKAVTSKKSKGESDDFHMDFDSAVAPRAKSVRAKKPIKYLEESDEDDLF
In short: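 Decatenation in 20 µL with 0.2 µg kinetoplast DNA and 3 units hTopo II; compounds at 50 µM, 1 h at 37 °C.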

[3] = target: DNA topoisomerase 2-alpha (Homo sapiens) (UniProt P11388); test: Inhibition of human topoisomerase 2 mediated decatenation up to 100 uM using kinetoplast DNA as susbtrate after 1 hr by ethidium bromide staining based agarose gel electrophoresis
Tubulin (Bos taurus) [4] = target: T1, Tubulin (Bos taurus); test: Inhibition of bovine tubulin assessed as decrease in tubulin polymerization gradually followed by steady state decrease measured after 30 mins by turbidimetric assay; type: protein assay; in short: as §2
[5] = target: T2, DNA topoisomerase 1 (Homo sapiens) (UniProt P11387); test: Inhibition of recombinant human topoisomerase 1 mediated DNA relaxation assessed as uncleaved plasmid DNA at 50 uM using supercoiled pHOT1 plasmid as substrate after 1 hr by ethidium bromide staining based agarose gel electrophoresis
T2 sequence (whole entry): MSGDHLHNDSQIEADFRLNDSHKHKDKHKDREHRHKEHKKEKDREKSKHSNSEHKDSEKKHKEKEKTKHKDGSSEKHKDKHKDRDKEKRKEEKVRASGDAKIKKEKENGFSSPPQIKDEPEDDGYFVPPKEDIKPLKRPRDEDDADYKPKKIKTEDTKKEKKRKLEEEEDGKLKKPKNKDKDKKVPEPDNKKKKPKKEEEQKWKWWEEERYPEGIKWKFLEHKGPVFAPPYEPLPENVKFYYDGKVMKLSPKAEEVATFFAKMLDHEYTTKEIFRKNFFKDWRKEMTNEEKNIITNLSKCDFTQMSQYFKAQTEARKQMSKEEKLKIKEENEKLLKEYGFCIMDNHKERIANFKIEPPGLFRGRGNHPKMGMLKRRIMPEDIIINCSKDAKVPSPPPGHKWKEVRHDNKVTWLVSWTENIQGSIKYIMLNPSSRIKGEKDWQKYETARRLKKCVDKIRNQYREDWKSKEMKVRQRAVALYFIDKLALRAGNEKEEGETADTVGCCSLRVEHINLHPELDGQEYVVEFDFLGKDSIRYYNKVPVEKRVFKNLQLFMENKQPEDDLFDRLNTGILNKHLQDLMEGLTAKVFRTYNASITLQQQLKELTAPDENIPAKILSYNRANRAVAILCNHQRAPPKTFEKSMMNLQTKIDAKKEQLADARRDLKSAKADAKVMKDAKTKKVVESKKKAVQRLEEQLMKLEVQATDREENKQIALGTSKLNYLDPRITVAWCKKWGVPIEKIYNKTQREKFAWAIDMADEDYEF
In short: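 Relaxation in 20 µL: 0.25 µg supercoiled pHOT1 in TE buffer, 2 units recombinant hTopo I, compound at 50 µM final, 1 h at 37 °C. Run on 1% agarose in 1x TAE without EB, then stained 30 min with EB (0.5 µg/mL), washed 15 min in water, viewed under UV. Three repeats.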

Tubulin (Bos taurus) [6] = target: T1, Tubulin (Bos taurus); test: Inhibition of bovine tubulin assessed as decrease in tubulin polymerization gradually followed by steady state decrease measured after 15 mins by turbidimetric assay; type: protein assay; in short: as §2

| Compound | IC50 (MDA-MB-231) | IC50 (MCF7) | IC50 (MCF-10A) | OD (Tubulin (Bos taurus) [1]) | inhibition [2] | inhibition [3] | inhibition (Tubulin (Bos taurus) [4]) | inhibition [5] | inhibition (Tubulin (Bos taurus) [6]) |
| --- | --- | --- | --- | --- | --- | --- | --- | --- | --- |
| CCCN(CCC)c1nc2ccc3c4ccccc4sc3c2c(=O)[nH]1 | 4.69 µM | 42 µM | > 100 µM | 0.26 | inactive | inactive | Active |  |  |
| O=c1[nH]c(NC2CCCC2)nc2ccc3c4ccccc4sc3c12 | 5.59 µM | 45.6 µM | > 100 µM |  |  |  |  |  |  |
| CC(=O)O[C@H]1C(=O)[C@@]2(C)[C@H]([C@H](OC(=O)c3ccccc3)[C@]3(O)C[C@H](OC(=O)[C@H](O)[C@@H](NC(=O)c4ccccc4)c4ccccc4)C(C)=C1C3(C)C)[C@]1(OC(C)=O)CO[C@@H]1C[C@@H]2O |  |  |  | 0.52 |  |  |  |  |  |
| CCCCNc1nc2ccc3c4ccccc4sc3c2c(=O)[nH]1 | 38.9 µM | 74.5 µM | > 100 µM |  |  |  |  |  |  |
| O=c1[nH]c(N2CCOCC2)nc2ccc3c4ccccc4sc3c12 | 9.43 µM | 21.2 µM | > 100 µM |  |  |  |  |  |  |
| Cc1c2ccncc2c(C)c2c1[nH]c1ccccc12 [ELLIPTECINE] | 1.85 µM |  | 1.2 µM |  |  |  |  | Active |  |
| CCCCCN(CCCCC)c1nc2ccc3c4ccccc4sc3c2c(=O)[nH]1 | 42.4 µM | 75.2 µM | > 100 µM |  |  |  |  |  |  |
| CC[C@]1(O)C[C@@H]2CN(CCc3c([nH]c4ccccc34)[C@@](C(=O)OC)(c3cc4c(cc3OC)N(C)[C@H]3[C@@](O)(C(=O)OC)[C@H](OC(C)=O)[C@]5(CC)C=CCN6CC[C@]43[C@@H]65)C2)C1 [VINBLASTINE] |  | 15 µM | 25.9 µM | 0.2 |  |  |  |  |  |
| CCCNc1nc2ccc3c4ccccc4sc3c2c(=O)[nH]1 | 3.88 µM | 40.7 µM | > 100 µM | 0.24 | inactive | inactive |  | Active | Active |

From ChEMBL document CHEMBL4359873, “Benzothienoquinazolinones as new multi-target scaffolds: Dual inhibition of human Topoisomerase I and tubulin polymerization” (Eur J Med Chem, 2019)
